Test results: ChEMBL document CHEMBL3779840, “Discovery of 2-((3-Amino-4-methylphenyl)amino)-N-(2-methyl-5-(3-(trifluoromethyl)benzamido)phenyl)-4-(methylamino)pyrimidine-5-carboxamide (CHMFL-ABL-053) as a Potent, Selective, and Orally Available BCR-ABL/SRC/p38 Kinase Inhibitor for Chronic Myeloid Leukemia” (J Med Chem, 2016)
pIC50: −log10 of the molar value. Activity calls are given as the source filed them. The rule behind the calls is not given here.

Key:
[1] = Half life in Sprague-Dawley rat at 1 mg/kg, iv; type: ADME, organism-based; conditions: in vivo
BaF3 = conditions: Homo sapiens
[2] = target: Tyrosine-protein kinase Lck (Homo sapiens) (UniProt P06239); assay: Inhibition of partial length human wild type LCK expressed in bacterial expression system assessed as residual activity at 1 uM relative to control
[3] = AUC(0 to infinity) in Sprague-Dawley rat at 1 mg/kg, iv; type: ADME, organism-based; design: dose 1 mg/kg, route intravenous, time infinity; conditions: in vivo
[4] = Cmax in Sprague-Dawley rat at 1 mg/kg, iv; type: ADME, organism-based; design: dose 1 mg/kg, route intravenous; conditions: in vivo
[5] = target: T1, Proto-oncogene tyrosine-protein kinase Src (Homo sapiens, UniProt P12931); assay: Inhibition of SRC phosphorylation in human K562 cells at 0.01 to 3 uM after 1 hr by immunoblotting method; type: cell-based
Method in brief: (§1)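 Cells were treated for 1 h at the indicated concentrations. Whole-cell lysates were then analysed by Western blot for phosphorylation of signalling proteins in the BCR-ABL pathway.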

[6] = target: Mast/stem cell growth factor receptor Kit (Homo sapiens, UniProt P10721); assay: Inhibition of His-tagged recombinant human c-Kit […] expressed in mammalian expression system
[7] = target: T2, Bcr/Abl fusion protein (Homo sapiens) (UniProt P00519+P11274); conditions: BaF3
KU812 cell line = assay: Induction of apoptosis in human KU812 cells assessed as increase in cleaved caspase3 level at 100 nM after 24 hrs by immunoblotting method; type: functional, cell-based
[8] = target: Tyrosine-protein kinase Blk (Homo sapiens) (UniProt P51451); assay: Inhibition of partial length human wild type BLK expressed in bacterial expression system assessed as residual activity at 1 uM relative to control
HEL = assay: Antiproliferative activity against human HEL cells assessed as cell viability after 72 hrs by CellTiter-Glo or CCK-8 assay; type: functional
[9] = Mean residence time (0 to infinity) in Sprague-Dawley rat at 10 mg/kg, po; type: ADME, organism-based; conditions: in vivo
[10] = Antiproliferative activity against mouse BA/F3 cells assessed as cell viability after 72 hrs by CellTiter-Glo or CCK-8 assay; type: cell-based, BaF3
K562 = assay: Antitumor activity against human K562 cells xenografted in nu/nu mouse assessed as tumor growth inhibition at 50 mg/kg/day, qd administered through oral gavage measured after 16 days; type: functional; conditions: 384 h, read-out: TGI
Method in brief: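 Female nu/nu mice bore established K562 xenografts and received daily oral dosing at 25.0 or 50.0 mg/kg/d, or vehicle, starting when tumors reached 200 to 400 mm3, for 16 days. Groups had 5 animals; data are mean ± SEM. Tumor size and body weight were normalized to initial values, and final tumor weight was recorded. Tumor tissue was stained with HE, Ki-67 and TUNEL.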

[11] = target: Ephrin type-A receptor 8 (Homo sapiens) (UniProt P29322); assay: Inhibition of partial length human wild type EPHA8 expressed in bacterial expression system assessed as residual activity at 1 uM relative to control
[12] = target: T1, Proto-oncogene tyrosine-protein kinase Src; assay: Inhibition of SRC phosphorylation in human KU812 cells at 0.01 to 3 uM after 1 hr by immunoblotting method; type: cell-based; method in brief: as §1
[13] = target: T2, Bcr/Abl fusion protein (Homo sapiens); assay: Inhibition of BCR/ABL in human MEG01 cells assessed as downregulation of Stat5 phosphorylation at […] site after 1 hr by immunoblotting method; type: cell-based; conditions: MEG-01
Method in brief: (§2)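 KU812, K562 and MEG-01 cells were exposed to compound at the indicated concentrations for 1 h. Whole-cell lysates were then analysed by Western blot for phosphorylated signaling proteins.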

Mus musculus [14] = assay: Toxicity in nu/nu mouse xenografted with K562 cells assessed as mortality at 25 and 50 mg/kg/day, qd administered through oral gavage for 16 days measured every day during compound dosing; type: organism-based; conditions: in vivo, 384 h
Method in brief: (§3)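 Female nu/nu mice carrying established K562 xenografts received oral treatment once daily at 25.0 or 50.0 mg/kg/d, or vehicle, starting when tumours reached 200 to 400 mm3. There were 5 animals per group and dosing lasted 16 days. Body weight was expressed relative to initial weight (set as 100%), and mortality was recorded. Data are given as mean ± SEM.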

[15] = AUC(0 to t) in Sprague-Dawley rat at 10 mg/kg, po; type: ADME, organism-based; conditions: in vivo
Mus musculus [16] = assay: Toxicity in nu/nu mouse xenografted with K562 cells assessed as decrease in body weight at 25 and 50 mg/kg/day, qd administered through oral gavage for 16 days measured every day during compound dosing; type: organism-based; conditions: in vivo, 384 h; method in brief: as §3
[17] = target: Transcription factor ETV6/Tyrosine-protein kinase ABL1 (Homo sapiens) (UniProt P00519+P41212); conditions: BaF3
[18] = target: T2, Bcr/Abl fusion protein (Homo sapiens); assay: Inhibition of BCR/ABL autophosphorylation at Y245 site in human KU812 cells at 300 nM after 1 hr by immunoblotting method; type: cell-based; method in brief: as §2
[19] = target: Mitogen-activated protein kinase 14 (Homo sapiens, UniProt Q16539); assay: Inhibition of full length human wild type p38-alpha expressed in bacterial expression system assessed as residual activity at 1 uM relative to control
MEG-01 = assay: Induction of apoptosis in human MEG01 cells assessed as increase in cleaved PARP level at 100 nM after 48 hrs by immunoblotting method; type: functional, cell-based
[20] = tested on: Mast/stem cell growth factor receptor Kit (Homo sapiens), P10721 [V559D]; assay: Inhibition of partial length human KIT V559D mutant expressed in bacterial expression system assessed as residual activity at 1 uM relative to control
[21] = target: T2, Bcr/Abl fusion protein (Homo sapiens); assay: Inhibition of BCR/ABL in human K562 cells assessed as downregulation of Stat5 phosphorylation at […] site after 1 hr by immunoblotting method; type: cell-based; method in brief: as §2
[22] = target: T1, Proto-oncogene tyrosine-protein kinase Src; assay: Inhibition of full length recombinant human C-terminal His-tagged SRC expressed in Baculovirus expression system
Method in brief: (§4)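 IC50 values were determined with the Invitrogen SelectScreen biochemical kinase assay.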

[23] = target: Ephrin type-B receptor 6 (Homo sapiens) (UniProt O15197); assay: Inhibition of partial length human wild type EPHB6 expressed in mammalian expression system assessed as residual activity at 1 uM relative to control
[24] = Antiproliferative activity against […] CHL cells assessed as cell viability after 72 hrs by CellTiter-Glo or CCK-8 assay; type: cell-based, Cricetulus griseus; conditions: chinese hamster
[25] = tested on: Mast/stem cell growth factor receptor Kit (Homo sapiens), P10721 [L576P]; assay: Inhibition of partial length human KIT L576P mutant expressed in bacterial expression system assessed as residual activity at 1 uM relative to control
[26] = target: Epithelial discoidin domain-containing receptor 1 (Homo sapiens, UniProt Q08345); assay: Inhibition of GST-tagged human DDR1 (440 to 876 residues) expressed in Baculovirus expression system
[27] = target: Tyrosine-protein kinase Lck (Homo sapiens) (UniProt P06239); conditions: BaF3
[28] = target: Tyrosine-protein kinase ABL1 (Homo sapiens, UniProt P00519); assay: Inhibition of full length recombinant human ABL1 expressed in Baculovirus expression system; method in brief: as §4
[29] = target: T2, Bcr/Abl fusion protein (Homo sapiens); assay: Inhibition of BCR/ABL in human K562 cells assessed as downregulation of CrkL phosphorylation at […] site after 1 hr by immunoblotting method; type: cell-based; method in brief: as §2

T1 sequence (P12931 2-536 limits assumed): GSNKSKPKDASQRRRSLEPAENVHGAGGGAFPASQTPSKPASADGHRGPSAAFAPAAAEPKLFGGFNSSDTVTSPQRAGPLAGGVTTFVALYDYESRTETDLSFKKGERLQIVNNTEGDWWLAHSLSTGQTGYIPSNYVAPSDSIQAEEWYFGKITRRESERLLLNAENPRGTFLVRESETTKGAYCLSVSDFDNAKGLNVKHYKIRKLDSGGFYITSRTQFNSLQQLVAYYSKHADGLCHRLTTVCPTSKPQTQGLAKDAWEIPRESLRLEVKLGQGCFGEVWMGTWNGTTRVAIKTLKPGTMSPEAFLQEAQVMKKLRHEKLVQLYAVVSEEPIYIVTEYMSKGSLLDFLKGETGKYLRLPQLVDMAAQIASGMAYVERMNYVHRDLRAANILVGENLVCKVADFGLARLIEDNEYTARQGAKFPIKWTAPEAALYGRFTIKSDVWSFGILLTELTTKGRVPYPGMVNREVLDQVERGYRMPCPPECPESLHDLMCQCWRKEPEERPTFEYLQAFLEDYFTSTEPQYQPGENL
T2 sequence (P00519 whole entry, looked up, the tested form may be a part): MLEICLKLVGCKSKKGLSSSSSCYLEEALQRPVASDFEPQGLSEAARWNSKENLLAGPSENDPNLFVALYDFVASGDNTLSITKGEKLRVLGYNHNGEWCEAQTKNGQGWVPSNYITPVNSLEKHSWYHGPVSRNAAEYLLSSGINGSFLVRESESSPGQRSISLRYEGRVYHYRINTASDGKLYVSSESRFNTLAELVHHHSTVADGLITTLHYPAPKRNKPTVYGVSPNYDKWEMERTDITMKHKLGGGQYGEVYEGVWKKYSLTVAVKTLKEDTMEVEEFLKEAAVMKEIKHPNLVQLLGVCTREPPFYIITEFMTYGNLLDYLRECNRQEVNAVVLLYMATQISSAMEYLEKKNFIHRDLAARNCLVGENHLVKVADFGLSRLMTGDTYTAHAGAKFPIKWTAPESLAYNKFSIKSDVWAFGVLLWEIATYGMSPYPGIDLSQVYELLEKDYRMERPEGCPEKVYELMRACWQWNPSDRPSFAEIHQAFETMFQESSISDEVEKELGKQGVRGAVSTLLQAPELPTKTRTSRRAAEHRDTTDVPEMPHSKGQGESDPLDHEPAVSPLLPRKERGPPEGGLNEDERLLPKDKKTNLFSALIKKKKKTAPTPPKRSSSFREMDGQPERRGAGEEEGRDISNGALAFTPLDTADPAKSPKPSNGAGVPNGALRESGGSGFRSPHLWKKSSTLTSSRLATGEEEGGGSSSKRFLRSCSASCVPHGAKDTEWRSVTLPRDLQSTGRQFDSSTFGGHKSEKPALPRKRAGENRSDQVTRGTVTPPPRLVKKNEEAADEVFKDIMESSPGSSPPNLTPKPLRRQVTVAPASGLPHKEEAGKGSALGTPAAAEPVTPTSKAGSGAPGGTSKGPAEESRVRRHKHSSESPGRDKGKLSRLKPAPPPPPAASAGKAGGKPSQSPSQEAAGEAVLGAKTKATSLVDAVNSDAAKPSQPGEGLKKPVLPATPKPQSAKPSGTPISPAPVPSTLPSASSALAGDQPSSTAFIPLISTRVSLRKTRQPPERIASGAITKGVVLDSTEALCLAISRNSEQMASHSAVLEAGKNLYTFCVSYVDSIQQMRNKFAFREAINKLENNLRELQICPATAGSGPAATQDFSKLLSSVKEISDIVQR
T2 sequence (P11274 whole entry, looked up, the tested form may be a part): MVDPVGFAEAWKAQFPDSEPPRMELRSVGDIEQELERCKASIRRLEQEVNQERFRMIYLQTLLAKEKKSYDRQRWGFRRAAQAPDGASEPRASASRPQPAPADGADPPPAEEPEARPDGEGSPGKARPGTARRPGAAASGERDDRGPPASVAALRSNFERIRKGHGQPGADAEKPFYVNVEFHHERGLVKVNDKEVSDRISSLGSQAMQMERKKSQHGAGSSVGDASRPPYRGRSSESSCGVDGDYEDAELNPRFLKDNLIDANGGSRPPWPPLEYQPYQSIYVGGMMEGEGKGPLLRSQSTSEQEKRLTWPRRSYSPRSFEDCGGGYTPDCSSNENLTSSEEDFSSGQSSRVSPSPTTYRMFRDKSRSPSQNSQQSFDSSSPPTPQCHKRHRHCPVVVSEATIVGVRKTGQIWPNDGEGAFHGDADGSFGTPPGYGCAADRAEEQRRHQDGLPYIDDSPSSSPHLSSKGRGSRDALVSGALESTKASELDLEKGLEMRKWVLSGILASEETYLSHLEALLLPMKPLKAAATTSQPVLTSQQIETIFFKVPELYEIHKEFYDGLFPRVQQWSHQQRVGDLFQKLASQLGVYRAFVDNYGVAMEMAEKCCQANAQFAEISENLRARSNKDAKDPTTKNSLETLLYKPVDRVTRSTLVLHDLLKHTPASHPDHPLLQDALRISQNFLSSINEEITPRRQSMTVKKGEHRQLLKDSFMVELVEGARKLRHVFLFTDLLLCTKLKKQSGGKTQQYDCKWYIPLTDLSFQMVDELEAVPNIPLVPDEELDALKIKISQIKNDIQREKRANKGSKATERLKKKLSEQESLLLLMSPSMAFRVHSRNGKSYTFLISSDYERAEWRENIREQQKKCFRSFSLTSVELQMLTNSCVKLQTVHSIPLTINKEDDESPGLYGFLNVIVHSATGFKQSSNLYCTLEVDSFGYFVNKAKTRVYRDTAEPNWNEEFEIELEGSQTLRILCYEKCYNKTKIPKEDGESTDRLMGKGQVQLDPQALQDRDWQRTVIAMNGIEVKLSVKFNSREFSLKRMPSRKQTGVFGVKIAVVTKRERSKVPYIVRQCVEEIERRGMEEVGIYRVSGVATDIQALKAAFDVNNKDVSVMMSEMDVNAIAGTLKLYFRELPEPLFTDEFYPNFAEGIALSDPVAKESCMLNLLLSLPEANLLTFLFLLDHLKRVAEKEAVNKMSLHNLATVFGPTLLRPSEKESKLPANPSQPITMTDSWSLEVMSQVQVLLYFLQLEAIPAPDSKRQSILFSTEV
Chain of Tyrosine-protein kinase Lck (Homo sapiens) (P06239 2-509 limits assumed): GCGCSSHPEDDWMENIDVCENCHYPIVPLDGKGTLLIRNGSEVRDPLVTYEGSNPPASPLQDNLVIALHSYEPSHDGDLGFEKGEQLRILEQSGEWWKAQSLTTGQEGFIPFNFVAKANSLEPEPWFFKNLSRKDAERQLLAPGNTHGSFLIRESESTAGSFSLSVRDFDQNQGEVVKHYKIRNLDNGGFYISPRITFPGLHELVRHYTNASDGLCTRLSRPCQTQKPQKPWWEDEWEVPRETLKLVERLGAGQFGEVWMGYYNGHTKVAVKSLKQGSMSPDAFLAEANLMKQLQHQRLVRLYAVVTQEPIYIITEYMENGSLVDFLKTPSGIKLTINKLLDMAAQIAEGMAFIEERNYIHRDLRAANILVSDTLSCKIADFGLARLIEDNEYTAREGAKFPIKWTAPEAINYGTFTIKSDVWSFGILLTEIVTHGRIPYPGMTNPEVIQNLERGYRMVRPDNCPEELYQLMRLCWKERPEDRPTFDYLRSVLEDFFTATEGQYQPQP
Chain of Tyrosine-protein kinase Blk (Homo sapiens) (P51451 2-505 limits assumed): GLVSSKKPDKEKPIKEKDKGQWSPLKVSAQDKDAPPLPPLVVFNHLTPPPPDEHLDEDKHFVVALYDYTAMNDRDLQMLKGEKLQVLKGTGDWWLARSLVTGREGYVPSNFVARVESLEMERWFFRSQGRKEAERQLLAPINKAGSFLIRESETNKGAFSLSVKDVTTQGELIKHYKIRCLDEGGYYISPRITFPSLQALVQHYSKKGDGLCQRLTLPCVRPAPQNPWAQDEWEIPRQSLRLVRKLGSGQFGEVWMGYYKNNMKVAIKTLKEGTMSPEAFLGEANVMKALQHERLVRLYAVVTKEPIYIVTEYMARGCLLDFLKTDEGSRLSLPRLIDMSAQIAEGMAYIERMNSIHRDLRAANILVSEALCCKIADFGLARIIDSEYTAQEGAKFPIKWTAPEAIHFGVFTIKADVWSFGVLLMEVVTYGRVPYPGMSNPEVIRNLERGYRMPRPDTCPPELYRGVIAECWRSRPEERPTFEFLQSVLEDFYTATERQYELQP
Chain of Mast/stem cell growth factor receptor Kit (Homo sapiens), P10721 [V559D] (P10721 whole entry V559D, the tested form may be a part): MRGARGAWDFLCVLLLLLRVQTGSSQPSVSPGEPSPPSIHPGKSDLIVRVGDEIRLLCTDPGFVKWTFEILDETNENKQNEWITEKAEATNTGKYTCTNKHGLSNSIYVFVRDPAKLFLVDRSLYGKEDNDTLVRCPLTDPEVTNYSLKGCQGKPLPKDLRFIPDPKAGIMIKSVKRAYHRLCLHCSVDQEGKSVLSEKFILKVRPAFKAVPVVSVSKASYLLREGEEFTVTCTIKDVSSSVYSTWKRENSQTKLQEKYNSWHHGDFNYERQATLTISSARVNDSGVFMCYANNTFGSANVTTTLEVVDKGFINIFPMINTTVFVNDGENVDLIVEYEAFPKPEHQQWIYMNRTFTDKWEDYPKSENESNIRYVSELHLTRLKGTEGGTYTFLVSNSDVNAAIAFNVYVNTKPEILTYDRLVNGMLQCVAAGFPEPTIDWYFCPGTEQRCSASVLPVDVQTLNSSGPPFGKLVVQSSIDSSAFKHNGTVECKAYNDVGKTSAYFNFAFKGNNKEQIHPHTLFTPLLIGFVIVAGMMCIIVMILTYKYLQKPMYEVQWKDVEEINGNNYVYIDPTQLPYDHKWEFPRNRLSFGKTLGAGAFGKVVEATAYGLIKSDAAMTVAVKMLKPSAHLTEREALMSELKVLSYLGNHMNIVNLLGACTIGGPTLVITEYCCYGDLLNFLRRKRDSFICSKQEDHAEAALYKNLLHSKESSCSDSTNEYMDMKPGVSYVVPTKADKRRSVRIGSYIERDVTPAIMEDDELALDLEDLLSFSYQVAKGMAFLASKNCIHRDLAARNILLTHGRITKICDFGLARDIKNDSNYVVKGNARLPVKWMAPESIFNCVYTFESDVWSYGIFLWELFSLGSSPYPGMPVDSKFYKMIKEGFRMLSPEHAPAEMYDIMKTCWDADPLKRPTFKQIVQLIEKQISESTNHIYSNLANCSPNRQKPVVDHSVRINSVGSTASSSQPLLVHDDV

CNc1nc(Nc2ccc(C)c(N)c2)ncc1C(=O)Nc1cc(NC(=O)c2cccc(C(F)(F)F)c2)ccc1C
half-life [1]: 169 min | GI50 (BaF3): 73 nM | Activity [2]: 0.3% | AUC(0-inf) [3]: 721 ng·h/mL | Cmax [4]: 2400 ng/mL | inhibition [5]: inactive | pIC50 [6]: < 5.00 | GI50 [7]: 440 nM | Activity (KU812 cell line): Active | Activity [8]: 0.55% | GI50 (HEL): > 10 µM | MRT inf [9]: 5.51 h | GI50 at 72 h [10]: > 10 µM | inhibition in vivo at 50 mg/kg/day (K562): 48.3% | Activity [11]: 0.8% | inhibition [12]: inactive | inhibition [13]: Dose-dependent effect | Activity (Mus musculus [14]): Non-toxic | AUC(0-t) [15]: 1720 ng·h/mL | Activity (Mus musculus [16]): Non-toxic | GI50 [17]: 53 nM | inhibition [18]: Active | Activity [19]: 0% | Activity (MEG-01): Active | Activity [20]: 1% | inhibition [21]: Dose-dependent effect | pIC50 [22]: 7.05 | Activity [23]: 0.95% | GI50 at 72 h [24]: > 10 µM | Activity [25]: 0.8% | pIC50 [26]: 6.53 | GI50 [27]: 600 nM | pIC50 [28]: 7.15 | inhibition [29]: Dose-dependent effect
